Screening data from PubChem.
Rows were chosen to be rich in hits. Some 2.1% of all compounds tested hit in one or more screens of this group.
EP2 mod: modulators of human EP2 prostaglandin E2 receptor; EP2-expressing cells, cAMP HTRF FRET, PGE2 co-stimulation; induction, % at 25 µM; 260,000 tested, 0.83% active; P43116;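 active = compounds whose cAMP rise, as percent of the full-agonist control response, exceeds 60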;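 also: rat C6 glioma line stably carrying human EP2 under a CMV promoter; the protocol text gives 20 µM as final concentration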
FXIIa inh: inhibitors of human coagulation factor XIIa; 220,000 tested, 0.3% active; purified FXIIa, Boc-QGR-AMC fluorogenic substrate, 2 h; P00748; inhibition, % at 5 µM; in the data active = inhibition above about 40%
Target sequence (P00748 20-372 limits assumed): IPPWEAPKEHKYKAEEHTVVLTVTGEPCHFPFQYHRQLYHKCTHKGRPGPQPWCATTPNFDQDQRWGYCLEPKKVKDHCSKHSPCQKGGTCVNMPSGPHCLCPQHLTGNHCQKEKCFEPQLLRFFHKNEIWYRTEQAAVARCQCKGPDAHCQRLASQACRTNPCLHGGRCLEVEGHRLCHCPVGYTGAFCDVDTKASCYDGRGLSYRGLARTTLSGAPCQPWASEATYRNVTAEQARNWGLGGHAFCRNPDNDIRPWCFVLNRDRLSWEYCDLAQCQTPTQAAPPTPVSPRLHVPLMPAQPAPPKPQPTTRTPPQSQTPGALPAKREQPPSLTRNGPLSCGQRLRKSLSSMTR
Target sequence (P00748 373-615 limits assumed): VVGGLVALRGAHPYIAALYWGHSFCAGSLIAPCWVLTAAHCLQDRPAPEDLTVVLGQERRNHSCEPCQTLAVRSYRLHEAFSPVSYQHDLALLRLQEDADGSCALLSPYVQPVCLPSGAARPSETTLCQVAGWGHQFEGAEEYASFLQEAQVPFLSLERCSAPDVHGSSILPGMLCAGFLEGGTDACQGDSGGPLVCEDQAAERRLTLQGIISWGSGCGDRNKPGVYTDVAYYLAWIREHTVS
KLK5 inh: kallikrein 5 (human) inhibition. 210,000 tested, 0.59% active. recombinant hK5, fluorogenic AMC substrate cleavage. inhibition, % at 5 µM;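 active = inhibition of 40% or more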
FXIa inh: factor XIa (human) inhibition. P03951. purified FXIa, Boc-Glu-Ala-Arg-AMC fluorogenic substrate. inhibition, % at 5 µM. 220,000 tested, 0.14% active. AID 798;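 active = inhibition of at least 40%; inactive = inhibition below 40%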;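 also: fluorescence of freed AMC excited at 355 nm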
EP2 antag: EP2 receptor (human) inhibition; C6 glioma cells expressing human EP2, cAMP TR-FRET; cells stimulated with saturating PGE2; inhibition, % at 25 µM; 260,000 tested, 0.52% active;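 active = percent inhibition above 40 after rounding to a whole number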;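 also: rat C6 glioma host cells with rolipram phosphodiesterase inhibitor present; the protocol text gives 20 µM as final concentration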
Thrombin inh: inhibitors of human thrombin. P00734. alpha-thrombin, Boc-VPR-AMC fluorogenic substrate cleavage. inhibition, % at 5 µM. 220,000 tested, 0.26% active. AID 1046;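 active = inhibition at or above 40%; inactive = inhibition below 40%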
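Material: human alpha-thrombin protein. Incubation: reaction at ambient temperature. Technique: fluorescence of released AMC, ex 355 nm, em 460 nm. Control set: no-compound enzyme wells and no-enzyme blanks. Also added: Boc-VPR-AMC substrate, 15 µM final. Buffer or medium: pH 7.5 Tris (50 mM) with NaCl 150 mM, Tween 20 0.05%.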
Hits are given with their value; - = inactive; . = no result given.

SMILES | EP2 mod | FXIIa inh | KLK5 inh | FXIa inh | EP2 antag | Thrombin inh
Cc1cccc(CN2CCN(CC(=O)O)C2=O)c1 | - | - | - | - | - | -
CCc1ccc(NC(=O)COc2ccc(S(=O)(=O)N3CCCC3)cc2)cc1 | - | . | . | . | - | .
COc1ccc(C(=O)CSc2nc3c(C)c(C)ccc3cc2C#N)cc1OC | - | . | . | . | 50 | .
CC(C)=CCc1c(O)cc(C)oc1=O | - | . | . | . | - | .
O=C(N/N=C/c1cc([N+](=O)[O-])ccc1O)c1cccc2cc[nH]c12 | - | - | 60.3 | - | - | -
COc1cc2nncc(SCc3ccc(Cl)c(Cl)c3)c2cc1OC | - | . | . | . | 54.3 | .
Cc1ccc(NC(=O)CSc2ncnc3sc4c(c23)CCCC4)cc1C | - | . | . | . | - | .
CCOC(=O)c1c(C)nc2c(c1-c1ccccc1)C(=O)c1ccccc1-2 | 61.1 | - | - | - | - | -
CCc1cc2cccc(C)c2nc1SCC(=O)N1CCCC1 | 64.5 | . | . | . | - | .
Cc1nn(CCC(=O)N2CCc3c([nH]c4ccc(Cl)cc34)C2)c(C)c1C | - | . | . | . | - | .
COC(=O)c1cn(Cc2cccc(C)c2)nn1 | - | - | - | - | - | -
CC(C)(C)C1=NN(C(=O)c2ccc(Cl)cc2)C(O)(C(F)(F)F)C1 (stereo unspecified) | - | . | . | . | - | .
COc1ccc(-c2csc(N3C(=O)C4C5c6ccccc6C(c6ccccc65)C4C3=O)n2)cc1 (stereo unspecified) | - | - | 62 | - | - | -
O=C(N/N=C/c1ccccc1F)NC1CCCCC1 | - | - | - | - | - | -
CNc1nc2c(c(=O)[nH]c(=O)n2C)n1CCO | - | . | . | . | - | .
N=C(N)SCCc1ccncc1 | - | . | . | . | 47.7 | .
COC(=O)c1sc(-c2ccccc2)cc1NC(C)=O | - | - | - | - | - | -
O=C(NC1CCN(C(=O)N2c3ccccc3Sc3ccccc32)CC1)c1ccco1 | - | - | - | - | - | -
CCOc1ccc2nc(NC(=O)COc3ccc(OC)cc3)sc2c1 | - | . | . | . | - | .
CN1CCc2ccccc2[C@H]1Cc1ccccc1NC(=O)c1sc2ccccc2c1Cl | - | . | . | . | 42 | .
CC(=O)NC1C(=O)Nc2ccc(F)cc21 (stereo unspecified) | - | . | . | . | - | .
O=C(COc1cc(Cl)c(Cl)cc1Cl)N1CCN(c2ccccn2)CC1 | - | - | - | - | - | 53.9
CN(C)S(=O)(=O)c1cc(C(=O)O)c(NC2CCCCC2)cc1Cl | - | - | - | - | - | -
CCN(Cc1ccccc1)C(c1cccs1)c1nnnn1C1CCCCC1 (stereo unspecified) | - | - | - | - | - | -
COc1ccc(-c2nnc(-c3cc(OC)c(OC)c(OC)c3)o2)cc1OC | - | - | - | - | - | -
SMILES | EP2 mod | FXIIa inh | KLK5 inh | FXIa inh | EP2 antag | Thrombin inh
COc1ccc(NC(=O)n2nc(OC(=O)c3cccs3)cc2N)cc1 | - | - | - | - | - | 46.4
CC(=O)Nc1cccc(/C(C)=N/NC(=S)NC(C)C)c1 | - | - | - | - | - | -
COc1ccc2cc(C#N)c(SCC(=O)Nc3cc(C(F)(F)F)ccc3Cl)nc2c1 | - | . | . | . | - | .
CCOC(=O)/C(=C\c1cn(C)c2ccccc12)[N+](=O)[O-] | - | - | - | - | 42 | -
COc1cc(C)c(C2C(C#N)=C(N)OC3=C2C(=O)CC(C)(C)C3)cc1OC (stereo unspecified) | - | . | . | . | - | .
Clc1ccc(-c2nc3ccccc3n2OCc2ccccc2)cc1 | 63 | - | - | - | - | -
COC(=O)c1ccc(C)c(N(CCO)CCO)c1 | - | - | 57 | - | - | -
N#Cc1nc(COc2ccc(F)cc2)oc1NCCN1CCOCC1 | - | - | - | - | - | -
Cc1cc(C(=O)CSc2nn3c(=O)c(C(C)(C)C)nnc3s2)c(C)n1-c1ccc(F)cc1 | - | - | - | - | 44.3 | -
O=C(c1ccco1)N1CCN(C(=O)N2c3ccccc3Sc3ccccc32)CC1 | - | - | 42.9 | - | - | 103.8
CCOC(=O)c1c(NC(=O)CSc2nnc(-c3ccco3)o2)sc(C(C)=O)c1C | - | - | - | - | - | -
CC(=O)N1CCN(c2c3c(nc4c(-c5ccccc5)c(C)nn24)CCC3)CC1 | - | . | . | . | . | .
Cc1ccc(Cl)cc1NC(=O)C(=O)N1CCCCC1 | - | - | - | - | - | -
COc1ccc(N2C(=O)[C@@H]3[C@H](C2=O)[C@H]2c4ccccc4C=CN2[C@@H]3C(=O)Nc2ccccc2)cc1 | - | 45.0 | - | - | - | 61.4
CC(C)OC(=O)c1c(-c2ccc(C(C)C)cc2)csc1NC(=O)C1CCCO1 (stereo unspecified) | 63 | - | - | - | - | -
CCc1cc2ccc(OC)cc2nc1SCC(=O)Nc1ccccc1C | 80 | . | . | . | - | .
CCCCC1(C)OC(=O)C(=Cc2ccc(-c3ccc(Cl)c(C(=O)O)c3)o2)C(=O)O1 (stereo unspecified) | - | - | - | - | - | -
COc1ccccc1C(=O)NNC(=O)c1ccc(Cl)cc1 | - | - | - | - | - | -
C=CCn1c(SCC(=O)Nc2ccccc2)nnc1-c1ccncc1 | - | . | . | . | - | .
Cc1ccc2cc(CN(C(=O)c3cnccn3)C3CCCCC3)c3nnnn3c2c1 | - | . | . | . | - | .
COc1ccc(/C=C/C(=O)Nc2ccccc2C)cc1S(=O)(=O)N1CCOCC1 | - | - | - | - | - | -
CC1(C)Cc2nc3sc4c(SCC(=O)NCc5ccccc5)ncnc4c3cc2CO1 | 63.2 | - | - | - | - | -
COc1ccc(N(Cc2cc3cccc(C)c3[nH]c2=O)C(=O)c2cc(OC)c(OC)c(OC)c2)cc1 | - | . | . | . | - | .
COc1ccccc1N1CCN(C(c2cccc(OC)c2OC)c2nnnn2C2CCCCC2)CC1 (stereo unspecified) | - | . | . | . | - | .
Cc1nn2c(NCCCN(C)C)c3c(nc2c1-c1ccccc1)CCC3 | - | - | 56 | - | - | 68
SMILES | EP2 mod | FXIIa inh | KLK5 inh | FXIa inh | EP2 antag | Thrombin inh
Cc1cc(C)nc(NS(=O)(=O)c2ccc(NC(=O)C3CC(=O)N(c4ccccc4)C3)cc2)n1 (stereo unspecified) | - | - | 59.5 | - | - | -
c1ccc(-c2c(-c3ccccc3)n(Cc3ccco3)c3ncnc(NCCCn4ccnc4)c23)cc1 | - | - | - | - | 48.7 | -
O=c1oc(-c2ccc(Br)o2)nc2ccccc12 | - | 46.3 | - | - | - | -
COc1ccc(-c2nc3ccccc3n2Cc2ccc(C)cc2)cc1 | 62.4 | - | - | - | - | -
O=C(Cn1ncn2c(cc3occc32)c1=O)NC(c1ccccc1)c1ccncc1 (stereo unspecified) | - | . | . | . | - | .
O=C(Nc1ccc(N2CCN(C(=O)c3ccccc3)CC2)cc1)c1ccc([N+](=O)[O-])o1 | - | - | . | - | 49.0 | -
C=CCOc1c(Cl)cc(C2C(C#N)=C(N)OC3=C2C(=O)CC(C)(C)C3)cc1OCC (stereo unspecified) | - | . | . | . | - | .
Cc1cc(C(C#N)c2cccc(Cl)c2)n2ncnc2n1 (stereo unspecified) | - | 42 | - | - | . | -
COCCSc1nnc(NC(=O)C2CC(=O)N(c3ccc(OC)cc3)C2)s1 (stereo unspecified) | - | - | - | - | - | -
COc1ccc2c(c1)c1c(C)c3cnccc3c(C)c1n2CCCN | - | . | . | . | 49 | .
Cc1cc(C)c2c(c1)cc(C)c1nnc(SCC(=O)Nc3nc4c(s3)CCCC4)n12 | - | . | . | . | - | .
Cc1cc(C(F)(F)F)nc(SCCNC(=O)Cc2c(F)cccc2Cl)n1 | - | . | . | . | - | .
